Only some compounds are listed: those with a hit (about 2.5% of all), similar ones and a draw of the others.
SIRT5 block: inhibitors of human sirtuin-5 desuccinylase; AID 652115; 330,000 tested, 1.1% active; inhibition, % at 15 µM; Q9NXA8; Purified SirT5, succinyl-peptide AMC, trypsin-coupled fluorescence; in the data active means inhibition above about 15%; inconclusive means no clear call, values can overlap the other calls
E-sel inducer: induces E-selectin expression in human endothelial cells. P16581. HUVEC E-selectin immunofluorescence imaging; normalized: neutral wells 0, TNF-alpha wells 100. activation, % at 7.58 µM. 260,000 tested, 0.37% active;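 active means mean E-selectin-positive cell signal at least 10% of the positive control, reached in at least 60% of replicates, without over 20% cell loss; inconclusive means no rule given, readout overlaps actives, possibly toxicity-flagged; inactive means the rest, including those meeting only one limit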
Target sequence (P16581 whole entry, looked up): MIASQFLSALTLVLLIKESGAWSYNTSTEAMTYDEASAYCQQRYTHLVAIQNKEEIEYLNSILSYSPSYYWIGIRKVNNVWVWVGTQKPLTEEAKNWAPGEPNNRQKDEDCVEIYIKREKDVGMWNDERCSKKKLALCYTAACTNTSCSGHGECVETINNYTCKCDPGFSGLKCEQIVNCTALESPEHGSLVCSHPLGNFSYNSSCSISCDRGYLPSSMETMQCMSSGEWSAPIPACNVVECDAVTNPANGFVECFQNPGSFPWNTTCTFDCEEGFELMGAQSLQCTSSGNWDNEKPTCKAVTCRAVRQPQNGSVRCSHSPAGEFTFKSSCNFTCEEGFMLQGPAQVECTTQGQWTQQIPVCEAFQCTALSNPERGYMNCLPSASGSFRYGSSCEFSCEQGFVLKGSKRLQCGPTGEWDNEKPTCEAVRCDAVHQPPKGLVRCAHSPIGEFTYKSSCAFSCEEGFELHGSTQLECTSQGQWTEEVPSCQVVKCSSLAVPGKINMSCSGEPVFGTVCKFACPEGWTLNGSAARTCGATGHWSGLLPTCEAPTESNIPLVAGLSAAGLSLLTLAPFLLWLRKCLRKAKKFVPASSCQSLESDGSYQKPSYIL
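Read-out: % PE-positive cells | Test system: HUVEC | Doses: One compound dose added by pin transfer | Buffer or medium: EGM-2 over gelatin coat | Signal: Immunofluorescence imaging | Benchmarks: TNF-alpha, DMSO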
ERAP1 inh: inhibitors of human ERAP1 aminopeptidase. Q9NZ08. recombinant ERAP1, Leu-AMC fluorescence, 60 min. AID 652197. inhibition, % at 10.7 µM. 340,000 tested, 0.15% active;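 active means mean replicate inhibition of at least 30%, or all replicates individually reaching that 30% level; inactive means mean below 30% and not every replicate reaching it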;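 further: 0% = neutral control wells and 100% = L-leucinethiol positive control wells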
DENV2 CPE: inhibitors of DENV2 cytopathic effect; DENV2-infected cells, cytopathic effect rescue, plate reader; CPE inhibition, % at 9.99 µM; 350,000 tested, 1.7% active; in the data active means CPE inhibition above about 20%, passing the limit was not always enough; inconclusive means no clear call, values can overlap the other calls; tested in BHK-21 cells;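 further: 0% = median of neutral control wells and 100% = median of positive control wells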
PglD DTNB: PglD (C. jejuni) enzyme inhibition. 360,000 tested, 0.098% active. purified PglD enzyme, DTNB colorimetric CoA detection. inhibition, % at 12.5 µM; in the data active means inhibition above about 16%, passing the limit was not always enough; inconclusive means no clear call, values can overlap the other calls
An asterisk follows results filed as active; ? = inconclusive; nt = no result shown.

SMILES	SIRT5 block	E-sel inducer	ERAP1 inh	DENV2 CPE	PglD DTNB
C[C@@H]1CN([C@H](C)CO)C(=O)c2cc(-c3ccccc3)cnc2O[C@@H]1CN(C)C(=O)c1ccccc1F	-3	0	nt	105*	-1
COCC(=O)N1CCCCN2[C@H](CO)[C@@H](c3ccc(-c4ccccc4)cc3)[C@H]2C1	1	0	2	40*	2
C[C@@H]1CN([C@@H](C)CO)C(=O)CCCn2cc(nn2)CO[C@H]1CN(C)C(=O)Nc1ccccc1	4	0	2	-5	4
Cc1ccccc1NC(=O)c1ccc(S(=O)(=O)N(C)C)cc1	nt	0	nt	51*	-1
Cn1cc(CN2CCCC(CNS(=O)(=O)c3cccc4cccnc34)C2)cn1 (stereo not drawn)	-3	-1	4	16	-3
CCOc1cc(C(=O)OC(C)C(=O)Nc2ccc(S(N)(=O)=O)cc2)ccc1OCC(=O)N1CCOCC1 (stereo not drawn)	19*	0	-2	5	8
Cc1noc(C)c1NC(=O)N(C)C[C@@H]1Oc2ccc(NS(=O)(=O)c3cn(C)cn3)cc2CC(=O)N([C@@H](C)CO)C[C@H]1C	5	nt	0	5	4
CC(C)NC(=O)N(C)C[C@@H]1Oc2ccc(NC(=O)CCN3CCOCC3)cc2C(=O)N([C@H](C)CO)C[C@H]1C	-3	65*	0	-2	-1
O=C(COc1ccccc1)N/N=C/c1sc(=O)n(Cc2cccc(C(=O)O)c2)c1Cl	16*	0	nt	nt	nt
CSC[C@H](NC(=O)COc1cc2c(c3oc(=O)c(C)c(C)c13)CCC(C)(C)O2)C(=O)O	-78	nt	-3	-2	-5
Cc1cc(Cl)ccc1OC(C)C(=O)Nc1cccc(S(=O)(=O)N2CCOCC2)c1 (stereo not drawn)	nt	0	0	0	0
C[C@H]1CCCCO[C@@H](CN(C)C(=O)Nc2ccc(C(F)(F)F)cc2)[C@@H](C)CN([C@@H](C)CO)C(=O)c2cc(NS(=O)(=O)c3ccccc3)ccc2O1	2	0	-7	12	-3
C[C@@H]1CCCCO[C@H](CN(C)C(=O)NC2CCCCC2)[C@@H](C)CN([C@@H](C)CO)C(=O)c2cc(NC(=O)c3ccccc3)ccc2O1	nt	0	nt	13	1
COc1ncnc2c1ncn2CCCN1CCN(Cc2cccc3ccccc23)CC1	26*	-1	10	0	4
Cc1c(NC(=O)c2ccccc2NC(=O)c2ccccc2)cccc1C(=O)O	1	nt	-9	7	5
NC(=O)C1CCN(C2=C(NS(=O)(=O)c3ccc(Cl)cc3)C(=O)c3ccccc3C2=O)CC1	2	0	4	-5	nt
COc1ccc2c(c1)OC[C@H]1[C@H]2N2C(=O)c3cc(Cl)ccc3NC(=O)[C@@]2(C)[C@H]1c1ccccc1	nt	nt	nt	nt	-4
C[C@@H]1CN([C@@H](C)CO)C(=O)Cc2cc(NC(=O)Nc3ccc(C(F)(F)F)cc3)ccc2O[C@H]1CN(C)Cc1ccc2c(c1)OCO2	0	0	2	-17	1
COc1cc(OC)c(C2=NOC(C(=O)NCc3ccc4c(c3)OCO4)C2)cc1Cl (stereo not drawn)	nt	nt	nt	nt	-3
COc1ccc(S(=O)(=O)Nc2cccnc2)c(C)c1C	2	nt	3	-6	-4
Cc1ccc(-c2n[nH]c(=S)n2/N=C/c2cccs2)cc1	29*	1	2	-5	7
Cc1sc(-c2ccncc2)nc1OC(=O)c1cc(Cl)cc(Cl)c1	nt	nt	nt	nt	-1
COc1cc(CCCN2C(=S)NC[C@H]2Cc2ccc(O)cc2)cc(OC)c1OC	32*	0	-2	-9	6
Cc1noc(C)c1NC(=O)N(C)C[C@H]1Oc2ccc(NC(=O)NC3CCCCC3)cc2CC(=O)N([C@H](C)CO)C[C@H]1C	nt	0	3	22*	7
Nc1nc(-c2ccc(C(=O)O)cc2)cs1	38*	nt	2	-3	nt
SMILES	SIRT5 block	E-sel inducer	ERAP1 inh	DENV2 CPE	PglD DTNB
NCCCCCNC(=O)[C@@H]1C[C@@H]2C(=O)N[C@@H](Cc3ccccc3)C(=O)N2[C@@H]1c1cccc(OCCO)c1	10	nt	4	1	nt
Cc1ccc(N=N/C(=C\O)C(=O)c2ccc(Cl)cc2)cc1	22*	8	0	2	-13
C[C@H]1CN([C@@H](C)CO)C(=O)c2cc(NC(=O)CCN3CCOCC3)ccc2O[C@H]1CN(C)Cc1ccncc1	-5	-11	2	-1	-1
CCNc1nc(C#N)nc2c1ncn2-c1cc(F)cc(F)c1	25*	1	1	-7	2
Cc1cccc(-c2ccc([C@@H]3[C@@H](CO)N4CCCCN(S(=O)(=O)c5cccc(C)c5)C[C@@H]34)cc2)c1	5	-1	1	21*	0
COCCn1c(N)c(N(Cc2ccccc2)C(=O)C2=COCCO2)c(=O)[nH]c1=O	-3	0	58*	-4	2
CCOC(=O)C(=O)Nc1nnc(SCc2ccc(F)cc2)s1	1	39*	12	-8	-2
CN1c2ccc(-c3ccccc3)cc2[C@@H]2[C@@H](CCN2C(=O)Cc2ccccn2)[C@@H]1CO	0	-1	1	22*	1
COc1ccc(NC(=O)Nc2ccc3c(c2)CC(=O)N([C@H](C)CO)C[C@H](C)[C@H](CN(C)S(=O)(=O)c2cn(C)cn2)O3)cc1	5	nt	3	27*	3
CC(=O)c1csc(-c2cccc(-c3nc4ccc(Cl)cn4c3NC3CCCCC3)c2)c1	nt	0	-2	?	-2
CSC(=NS(=O)(=O)c1ccc(N)cc1)NS(=O)(=O)c1cccs1	53*	nt	-5	-10	nt
C[C@@H](C(=O)NCCc1ccccc1)N1C(=O)N2CCc3c([nH]c4ccccc34)[C@@]2(C)C1=O	-1	nt	-1	37*	1
COc1ccc([C@H]2N[C@]3(CCCN(Cc4cccn4C)C3=O)[C@H]3C(=O)N(C)C(=O)[C@@H]23)cc1	34*	0	0	?	2
CN(c1ccc(C(=O)Nc2cccnc2)cc1)S(C)(=O)=O	nt	nt	nt	nt	-3
COc1cc(/C=C(/C#N)C(=O)Nc2cc(C(F)(F)F)ccc2Cl)ccc1OCC(=O)Nc1cccc(C(F)(F)F)c1	16*	0	0	2	nt
O=C(NCC[C@H]1CC[C@@H](NC(=O)c2cccnc2)[C@H](CO)O1)Nc1ccc(F)cc1	4	1	0	21*	0
COc1ccc(NC(=O)N(C)C[C@H]2Oc3c(NS(=O)(=O)c4cn(C)cn4)cccc3C(=O)N([C@H](C)CO)C[C@H]2C)cc1	4	?	3	0	14
O=C(c1cccnc1)N1CCCCN2[C@H](C1)[C@H](c1ccc(C#Cc3cccnc3)cc1)[C@@H]2CO	-1	0	-1	10	2
C[C@H](CO)N1C[C@H](C)[C@H](CN(C)S(=O)(=O)c2cn(C)cn2)Oc2c(NC(=O)C3CCCCC3)cccc2C1=O	nt	0	nt	nt	nt
C[C@H]1CN([C@@H](C)CO)C(=O)c2cc(-c3ccccc3)cnc2O[C@@H]1CN(C)C(=O)c1ccccc1F	1	0	-3	?	-1
Cc1cc(C)c(NC(=O)CSc2nc3ncc(Br)cc3[nH]2)c(C)c1	19*	0	-1	2	-1
C[C@H](CO)N1C[C@H](C)[C@@H](CN(C)Cc2ccc(C(F)(F)F)cc2)Oc2ccc(NC(=O)C3CCCCC3)cc2CC1=O	3	0	0	42*	-7
C[C@@H]1CN([C@@H](C)CO)S(=O)(=O)c2ccc(C3=CCCCC3)cc2O[C@H]1CN(C)C(=O)C1CCC1	4	4	-1	8	-3
COc1ccccc1C#Cc1ccc2c(c1)[C@@H]1[C@@H](CCN1C(=O)c1ccccc1)[C@H](CO)N2	15	-1	0	45*	nt
CC(C)C[C@@H](CN1CCCC1CN1C(=S)NC[C@@H]1Cc1ccc(O)cc1)N1C[C@H](Cc2ccc(O)cc2)N(CC2CCCCCC2)C1=S (stereo partly drawn)	0	0	nt	41*	1
